Calls of active or inactive are those of the source. No cut-off for these calls is given here.

What all share (format): functional
Assay [1] deals with Radical scavenging activity. Description: Antioxidant activity assessed as DPPH radical scavenging activity after 20 min. The procedure, abridged: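 Percent antiradical activity = (1 − sample/blank absorbance)×100; IC25 from logarithmic regression over 5–6 concentrations; highest concentration tested 400 µM.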
On the technique in general: DPPH is a stable violet radical that fades when it is reduced.

A short description of assay [2]: Antioxidant activity assessed as inhibition of superoxide production by xanthine/xanthine oxidase method. The method in brief: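 Superoxide generated from 500 µM xanthine with 3.75 mU/mL xanthine oxidase in 0.1 M phosphate buffer pH 7.5, detected as reduction of 500 µM NBT to monoformazan at 560 nm, 25°C, as rate of absorbance change. IC25 from rate versus log concentration, 5–7 concentrations, top concentration 50 µM.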

Assay [3] in a line: Antioxidant activity in BALB/c mouse BM cells assessed as inhibition of ROS production. The note with it: Bone marrow cell. The procedure, abridged:
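Whole bone marrow cells flushed from tibias and femurs with phenol red-free HBSS pH 7.4, strained through 70 µm, 1 × 10^6 cells/mL. L-012 (40 µM final) and horseradish peroxidase (8 µg/ml final) added; cells mixed with compound from DMSO stock (1% DMSO final). Luminescence read 60 min every 2 min at 37°C; area under curve gives total signal; IC25 from % inhibition versus log concentration, 5–7 concentrations.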

In general, IC25 refers to the point of the concentration-response curve where the effect stands at 25%. For the compound `O=c1c(O)c(-c2ccc(O)c(O)c2)oc2ccccc12`, the figures for the IC25 in assay [1], in assay [2] and in assay [3] were 0.7 µM, 0.68 µM and 1.75 µM, respectively.
In the case of `O=c1cc(-c2cccc(O)c2)oc2c(O)c(O)ccc12`, the IC25 in assay [1] was 2.7 µM; in assay [2] it was 2.4 µM; in assay [3] it was 0.8 µM.
With `COc1cccc2oc(-c3ccc(O)cc3)cc(=O)c12`, the result in assay [1] and in assay [2] was inactive. Also, the IC25 in assay [3] is 1270 µM.
With `O=c1cc(-c2ccccc2O)oc2cc(O)cc(O)c12`, the result in assay [1] and in assay [2] was inactive. For the same compound, the IC25 in assay [3] came out at 5.7 µM.
Take `COc1c(-c2ccccc2)oc2cc(O)ccc2c1=O`: the result in assay [1] and in assay [2] was inactive. Further, in assay [3], the 25% effect concentration (IC25) is 1050 µM.
Consider `COc1ccc2c(=O)cc(-c3ccccc3)oc2c1O`, for which the outcome in assay [1] and in assay [2] was inactive. Further, the IC25 in assay [3] stood at 3.1 µM.
Regarding `O=c1cc(-c2ccccc2O)oc2c(O)c(O)ccc12`, the IC25 in assay [1] came out at 2.1 µM; in assay [2], 1.2 µM; in assay [3], 0.52 µM.
For `COc1ccccc1-c1oc2ccccc2c(=O)c1O`, the result in assay [1] was inactive. Besides, the 25% effect concentration (IC25) in assay [3] worked out at 49 µM.
As to `COc1cc([C@@H]2Oc3cc([C@@H]4Oc5cc(O)cc(O)c5C(=O)[C@H]4O)ccc3O[C@H]2CO)ccc1O`, the IC25 worked out at 61.4 µM in assay [1], 7.7 µM in assay [2] and 140 µM in assay [3].
Regarding `COc1cc(-c2cc(=O)c3ccccc3o2)ccc1O`, the outcome in assay [1] and in assay [2] was inactive. For the same compound, the concentration for an effect of 25% (IC25) in assay [3] came to 14.5 µM.
Take `COc1ccc(-c2cc(=O)c3c(O)cc(O[C@@H]4O[C@H](CO[C@@H]5O[C@@H](C)[C@H](O)[C@@H](O)[C@H]5O)[C@@H](O)[C@H](O)[C@H]4O)cc3o2)cc1O`: the outcome in assay [1] and in assay [2] was inactive.
Consider `COc1ccc(-c2oc3ccc(C)cc3c(=O)c2O)cc1OC`, for which, in assay [1], the IC25 amounted to 89 µM.
For `COc1ccc(C2CC(=O)c3c(O)cc(O[C@@H]4O[C@H](CO[C@@H]5O[C@@H](C)[C@H](O)[C@@H](O)[C@H]5O)[C@@H](O)[C@H](O)[C@H]4O)cc3O2)cc1O` (stereo not given in full), the outcome in assay [1] and in assay [2] was inactive.
For the compound `C[C@@H]1O[C@@H](OC[C@H]2O[C@@H](Oc3c(-c4ccc(O)c(O)c4)oc4cc(O)cc(O)c4c3=O)[C@H](O)[C@@H](O)[C@@H]2O)[C@H](O)[C@H](O)[C@H]1O`, the IC25 in assay [1] stood at 12.2 µM; in assay [2], 4.5 µM.
`O=c1c(O)c(-c2ccc(O)cc2)oc2ccc(O)cc12`: the IC25 in assay [1] came out at 4.5 µM.
For the compound `O=c1cc(-c2ccc(O)c(O)c2)oc2cccc(O)c12`, the IC25 in assay [1] was 1.5 µM.
On to `O=c1cc(-c2cccc(O)c2O)oc2ccccc12`, for which the IC25 in assay [1] worked out at 0.5 µM.
For the compound `O=C1CC(c2ccccc2O)Oc2ccccc21` (stereo not given) [2'-HYDROXY-FLAVANONE], the outcome in assay [1] and in assay [2] was inactive. Moreover, the IC25 in assay [3] is 5620 µM.
With `COc1c(-c2ccc(O)c(O)c2)oc2cc(O)cc(O)c2c1=O` [3-O-METHYLQUERCETIN], the IC25 in assay [1] came to 5.9 µM; in assay [2], 3.6 µM; in assay [3], 58 µM.
Consider `O=C1CC(c2ccc(O)cc2)Oc2ccccc21` (stereo not given) [4'-HYDROXY-FLAVANONE], for which the result in assay [1] and in assay [2] was inactive. The IC25 in assay [3] turned out to be 3300 µM.
As for `COc1ccc(-c2cc(=O)c3c(O)cc(O)cc3o2)cc1` [ACACETIN], the result in assay [1] was inactive. The IC25 was 16.3 µM in assay [2] and 1180 µM in assay [3].
Consider `O=c1cc(-c2ccc(O)cc2)oc2cc(O)cc(O)c12` [APIGENIN], for which the outcome in assay [1] and in assay [2] was inactive. Also, the IC25 in assay [3] came out at 113 µM.
For the compound `CN1CCc2cccc3c2[C@H]1Cc1ccc(O)c(O)c1-3` [APOMORPHINE], the IC25 in assay [2] stood at 16.2 µM.
Consider `O=c1cc(-c2ccccc2)oc2cc(O)c(O)c(O)c12` [BAICALEIN], for which the IC25 in assay [1] came to 1.5 µM; in assay [2] it was 2.6 µM; in assay [3] it was 10.4 µM.
Take `COc1ccc(-c2coc3cc(O)cc(O)c3c2=O)cc1` [BIOCHANIN]: the result in assay [1] and in assay [2] was inactive. Moreover, the IC25 in assay [3] was determined as 33 µM.
On to `O=c1cc(-c2ccccc2)oc2cc(O)cc(O)c12` [CHRYSIN], for which the outcome in assay [1] and in assay [2] was inactive. Besides, the IC25 in assay [3] is 4480 µM.
Take `Oc1cc(O)c2c(c1)O[C@H](c1ccc(O)c(O)c1)[C@@H](O)C2` [CIANIDANOL]: the IC25 was 33.3 µM in assay [1], 45.8 µM in assay [2] and 168 µM in assay [3].
`O=c1c(O)c(-c2ccc(O)c(O)c2)oc2cc(O)ccc12` [FISETIN]: the IC25 in assay [1] was found to be 7.9 µM; in assay [2] it was 2.7 µM; in assay [3] it was 31 µM.
For the compound `O=c1c(O)c(-c2ccccc2)oc2cc(O)cc(O)c12` [GALANGIN], the IC25 worked out at 86.4 µM in assay [1] and 4.3 µM in assay [3]. Besides, the outcome in assay [2] was inactive.
For `COc1ccc([C@@H]2CC(=O)c3c(O)cc(O)cc3O2)cc1O` [HESPERETIN], in that order: 83 µM, 647 µM and “inactive”.
On to `O=c1c(O)c(-c2ccc(O)cc2)oc2cc(O)cc(O)c12` [KAEMPFEROL], for which the IC25 in assay [1] stood at 22.6 µM; in assay [3], 4 µM. Moreover, the outcome in assay [2] was inactive.
Consider `O=c1cc(-c2ccc(O)c(O)c2)oc2cc(O)cc(O)c12` [LUTEOLIN], for which the concentration for an effect of 25% (IC25) in assay [1] was 12.1 µM; in assay [2], 6.9 µM; in assay [3] it was 13.7 µM.
Turning to `O=c1c(O)c(-c2cc(O)c(O)c(O)c2)oc2cc(O)cc(O)c12` [MYRICETIN], the IC25 came to 41.8 µM in assay [1], 6.8 µM in assay [2] and 5.2 µM in assay [3].
With `O=C1C[C@@H](c2ccc(O)cc2)Oc2cc(O)cc(O)c21` [NARINGENIN], the result in assay [1] and in assay [2] was inactive. Besides, the IC25 in assay [3] is 551 µM.
Regarding `O=C(CCc1ccc(O)cc1)c1c(O)cc(O)cc1O` [PHLORETIN], the result in assay [1] and in assay [2] was inactive. The IC25 in assay [3] came to 300 µM.
Regarding `O=c1c(O)c(-c2ccc(O)c(O)c2)oc2cc(O)cc(O)c12` [QUERCETIN], the concentration for an effect of 25% (IC25) in assay [1] came to 8.1 µM; in assay [2] it was 3 µM; in assay [3], 3.5 µM.
Consider `O=c1c(O)c(-c2ccc(O)cc2)oc2cc(O)ccc12` [RESOKAEMPFEROL], for which the results for the IC25 in assay [1], in assay [2] and in assay [3] were 4.1 µM, 48 µM and 23 µM, respectively.
Consider `Oc1ccc(/C=C/c2cc(O)cc(O)c2)cc1` [RESVERATROL], for which the IC25 worked out at 349 µM in assay [1] and 70 µM in assay [3]. Moreover, in assay [2], the outcome was inactive.
In the case of `C[C@@H]1O[C@@H](O[C@H]2[C@H](Oc3cc(O)c4c(=O)cc(-c5ccc(O)cc5)oc4c3)O[C@H](CO)[C@@H](O)[C@@H]2O)[C@H](O)[C@H](O)[C@H]1O` [RHOIFOLIN], the 25% effect concentration (IC25) in assay [2] turned out to be 7.2 µM; in assay [3], 201 µM.
As for `COc1cc(O)c2c(=O)cc(-c3ccccc3)oc2c1` [TECHTOCHRYSIN], the result in assay [1] and in assay [2] was inactive. The concentration for an effect of 25% (IC25) in assay [3] worked out at 160 µM.

The values above are taken from ChEMBL document CHEMBL1146339, “Improved quantitative structure-activity relationship models to predict antioxidant activity of flavonoids in chemical, enzymatic, and cellular systems” (Bioorg Med Chem, 2007).
